Screening data (PubChem)
KCNK3 block = human KCNK3 channel inhibitors, primary screen, CHO cells, FluxOR thallium flux, B-score | B-score at 10 µM | Potassium channel subfamily K member 3 (Homo sapiens), O14649 | FluxOR fluorescence; hits give low values | 340,000 tested, 0.84% active;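 active = B-score under library mean minus 4 SD, starting fluorescence ratio at most library mean plus 5 SD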;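 also: more negative B-score means stronger inhibition of thallium flux through KCNK3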
Kir21 inh = inhibitors of mouse Kir2.1 inward-rectifier potassium channel | Inward rectifier potassium channel 2 (Mus musculus), P35561 | HEK293-Kir2.1, FluxOR thallium flux fluorescence; hits give low values | B-score at 10 µM | 310,000 tested, 0.85% active | AID 1672, 2009;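 active = fluorescence ratio B-score at or below minus 3 SD of library scores, with starting-brightness B-score within 2 SD, cut at about -4.2 in these data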;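 also: channel flux triggered by added potassium and thallium sulfate stimulus; B-score of peak minus minimum fluorescence over baseline after thallium stimulus; more negative B-score means stronger Kir2.1 block with less thallium influx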
KCNK9 block = KCNK9 potassium channel inhibitors, primary screen, HEK293 cells, thallium flux. FluxOR thallium flux fluorescence; hits give low values. B-score at 10 µM. AID 488922, 2010. 310,000 tested, 1.2% active;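 active = ratio B-score over 3 SD below the library mean, with starting fluorescence within 5 SD of its mean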;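 also: negative B-score means less thallium flux so channel inhibition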
KCNQ1 block = inhibitors of human KCNQ1 channel, primary screen, cell-based, thallium flux, high-throughput. Potassium voltage-gated channel subfamily KQT member 1 (Homo sapiens), P51787. CHO-K1 KCNQ1, FluxOR thallium flux fluorescence; hits give high values. B-score at 10 µM. 310,000 tested, 1.3% active. AID 2642, 2010;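 active = compounds whose thallium flux B-score, printed positive for inhibition, exceeds three library SD while starting fluorescence stays within three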;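 also: channel opened by potassium depolarization with thallium stimulus after 20 min compound exposure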
Target sequence (P51787 whole entry, looked up): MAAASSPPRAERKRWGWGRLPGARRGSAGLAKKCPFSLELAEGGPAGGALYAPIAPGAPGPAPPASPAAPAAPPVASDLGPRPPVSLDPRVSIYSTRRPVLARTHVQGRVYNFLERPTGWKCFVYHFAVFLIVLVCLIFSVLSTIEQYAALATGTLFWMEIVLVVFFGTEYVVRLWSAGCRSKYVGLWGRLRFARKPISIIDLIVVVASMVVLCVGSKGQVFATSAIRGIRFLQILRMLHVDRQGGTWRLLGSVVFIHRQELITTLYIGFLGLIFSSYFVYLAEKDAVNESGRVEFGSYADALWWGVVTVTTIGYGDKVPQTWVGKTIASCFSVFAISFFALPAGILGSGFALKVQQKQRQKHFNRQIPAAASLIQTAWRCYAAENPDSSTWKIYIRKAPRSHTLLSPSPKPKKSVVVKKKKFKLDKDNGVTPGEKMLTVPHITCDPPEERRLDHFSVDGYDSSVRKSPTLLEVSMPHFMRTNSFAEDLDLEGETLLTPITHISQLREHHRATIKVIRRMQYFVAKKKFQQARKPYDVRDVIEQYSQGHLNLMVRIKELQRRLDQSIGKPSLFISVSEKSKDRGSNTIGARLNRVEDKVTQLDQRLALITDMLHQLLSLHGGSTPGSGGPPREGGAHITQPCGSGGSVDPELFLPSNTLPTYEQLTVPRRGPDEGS
KCNQ1 pot = potentiators or activators of KCNQ1 channel, primary screen, cell-based, thallium flux, high-throughput. CHO-K1 KCNQ1, thallium flux FluxOR fluorescence; hits give high values. B-score at 10 µM. 310,000 tested, 0.35% active. Potassium voltage-gated channel subfamily KQT member 1 (Homo sapiens), P51787. AID 2648, 2010;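 active = fluorescence ratio B-score, a plate-corrected score, at least three library SD, with initial intensity B-score within 5 SD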
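Test system: CHO-K1 cells stably expressing KCNQ1 / Medium: assay buffer / Also added: depolarizing K+/Tl+ stimulus, K2SO4 and Tl2SO4 each 12.5 mM in 5x stock / Incubation: 90 min dye loading and 20 min compound exposure, both at room temperature / Signal: thallium influx via FluxOR fluorescence, kinetic imaging / Evaluation: B score of baseline-normalized fluorescence ratio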
hERG rescue = hERG rescue from dofetilide block, primary screen, cell-based, CHO-hERG, FluxOR thallium flux, dofetilide IC70 | dofetilide IC70 present | AID 1511, 2009 | activation (rescue from dofetilide block), less the hit threshold, % at 10 µM | 310,000 tested, 0.51% active;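 active = activation above the mean of controls blocked by dofetilide plus 5 SD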;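 also: thallium influx through hERG after potassium depolarization seen as dye fluorescence rise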
KCNK9 block conf = KCNK9 potassium channel inhibitors, confirmation, HEK293 cells, thallium flux, duplicate; AID 492992, 2010; inhibition, % at 10 µM; 4,900 tested, 43% active; FluxOR thallium flux fluorescence; shares compounds with KCNK9 block;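 active = thallium signal inhibited by more than 5 SD of the compound-free buffer control wells, on both duplicate plates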;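 also: 0% = assay buffer control wells without compound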
Kir2-1 spec = mouse Kir2.1 channel inhibition, confirmation, selectivity assay for KCNK9 modulator project, cell-based, HEK293, thallium flux; 4,900 tested, 4% active; Kir2.1 cells, FluxOR thallium flux fluorescence; AID 492993, 2010; shares compounds with KCNK9 block; inhibition, % at 10 µM;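 active = thallium signal drop more than 5 SD beyond the mean of the no-compound control wells, seen in both duplicate plates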;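 also: signal is fluorescence rise after thallium addition divided by baseline fluorescence; plate controls were assay buffer only for no effect and full block by chlorpromazine control for full effect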
KCNK9 uninduced = thallium flux in non-induced HEK293 cells, confirmation, counter-screen for KCNK9 inhibitor project, cell-based, second counter screen, non-induced KCNK9-HEK293 | shares compounds with KCNK9 block | FluxOR thallium flux | inhibition, % at 10 µM | 4,900 tested, 40% active | AID 492997, 2010;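 active = thallium signal drop beyond 5 SD of the untreated control mean, on both duplicate plates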;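 also: plate controls were buffer only IC0 wells for no effect and SID17386958 at its maximal inhibitory level for full effect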
Starred values were filed as active, the others as inactive; i = inactive; · = no result given. The list is not random: actives were taken first. Their share in the collection is about 3.7%.

SMILES	KCNK3 block	Kir21 inh	KCNK9 block	KCNQ1 block	KCNQ1 pot	hERG rescue	KCNK9 block conf	Kir2-1 spec	KCNK9 uninduced
COc1cccc(-c2cc(C(F)(F)F)n3nc(C(=O)N4CCCCC4c4cccnc4)cc3n2)c1 (stereo not drawn)	i	-0.74	-8.1*	i	i	-11	42%*	i	i
Cc1cc(C)c2c(=O)n(CC(=O)N3CCC(Cc4ccccc4)CC3)sc2n1	·	-1.5	i	i	i	-4	·	·	·
O=C(CN1CCN(c2ccccc2)CC1)Nc1ccncc1	i	-1.6	i	i	i	-1	·	·	·
Cc1cccc(C(=O)NC(=S)Nc2cccc3nc(C)ccc23)c1	i	-0.28	i	i	i	-7	i	i	i
O=C(Nc1ccccc1N1CCCC1)C1CC(=O)N(Cc2ccccc2)C1 (stereo not drawn)	i	-1.6	i	i	i	-5	·	·	·
COc1ccc(CNC(=O)C(c2ccc(C)cc2)N(Cc2cccs2)C(=O)c2ccc3c(c2)OCCO3)cc1 (stereo not drawn)	i	0.72	i	i	i	-17	i	i	i
Cc1ccc(C(C(=O)NC2CCCC2)N(Cc2ccc3c(c2)OCO3)C(=O)c2snc(C(N)=O)c2N)cc1 (stereo not drawn)	i	-0.02	i	i	i	-9	·	·	·
Cc1nc(S/C(=C/c2ccc(-c3cc(Cl)ccc3C)o2)C(=O)O)n[nH]1	i	-1	i	8*	i	-10	i	i	36%*
COc1ccc(C2NC(=O)CCC2[N+](=O)[O-])cc1OC (stereo not drawn)	i	-0.05	-15*	i	i	-9	i	i	i
COc1ccc(C(=O)c2c(C)c3ccccc3n2CC(O)CNC(C)C)cc1 (stereo not drawn)	i	-4.1	i	i	i	-12	·	·	·
O=C1C(NS(=O)(=O)c2cccs2)=C(N2CCN(Cc3ccccc3)CC2)C(=O)c2ccccc21	i	-1.1	i	i	i	-15	i	i	i
CC1=NN(c2ccc(Cl)cc2)C(=O)C1C(c1cccc(O)c1)c1c(C)[nH]n(-c2ccc(Cl)cc2)c1=O (stereo not drawn)	i	-0.77	i	i	i	-3	i	i	i
O=C(NC(=S)NC1C2CC3CC(C2)CC1C3)C12CC3CC(CC(C3)C1)C2 (stereo not drawn)	i	0.23	i	i	i	-7	i	i	i
CCCNS(=O)(=O)c1ccc(CCC(=O)N2CCN(c3ccc(F)cc3)CC2)cc1	i	0.73	i	i	i	-5	·	·	·
Cc1cc(O)c2/c(=N\N)c(-c3csc(C)n3)coc2c1	i	-0.51	i	i	i	-5	·	·	·
COc1ccccc1CNc1cc(CSc2ccc(Cl)cc2)nc(C)n1	i	-2.2	i	i	i	-6	i	46%*	i
CCN1C(=O)[C@@H]2C(C(=O)c3cnccn3)=NN[C@@H]2C1=O	i	-1	i	i	i	-4	·	·	·
COc1ccc(S(=O)(=O)N2CCc3ccccc32)cc1C(=O)NCc1ccco1	i	·	·	·	·	·	·	·	·
Cc1ccc(NC(=O)c2ccccc2N2C(=O)C3C4C=CC(C5CC45)C3C2=O)cc1C (stereo not drawn)	i	-2.1	i	i	i	-7	·	·	·
Cc1ccc(S(=O)(=O)NCC2CCC(C(=O)NC3CCCCC3)CC2)cc1 (stereo not drawn)	i	-2	i	i	i	-5	·	·	·
CCc1nc2n(n1)C(O)c1cc([N+](=O)[O-])ccc1S2 (stereo not drawn)	i	-0.5	i	i	i	-4	·	·	·
CCN(c1ccccc1)S(=O)(=O)c1c(C)noc1C	i	·	·	·	·	·	·	·	·
CCC(=O)c1ccc2ncccc2c1	i	-0.69	i	i	i	-12	·	·	·
C#CCSc1nc(-c2ccccc2)cc(C(F)(F)F)c1C#N	i	0.34	-14*	i	i	-9	37%*	i	26%*
Cc1ccc(-c2nnc(Sc3nc4ccccc4o3)c3ccccc23)cc1	i	1.9	i	i	i	-9	·	·	·
SMILES	KCNK3 block	Kir21 inh	KCNK9 block	KCNQ1 block	KCNQ1 pot	hERG rescue	KCNK9 block conf	Kir2-1 spec	KCNK9 uninduced
CCOc1ccccc1NC(=O)C1C2CCC3C(CCC21)C3(Cl)Cl (stereo not drawn)	i	-0.87	i	i	i	-7	i	i	32%*
CN1CCN(CCCNC(=O)c2ccc(Cn3c(=S)[nH]c4ccc(Br)cc4c3=O)cc2)CC1	i	0.13	i	i	i	-15	·	·	·
CCOC(=O)C1CCN(c2cc3c(cc2NC(=O)c2ccccc2)n(C)c(=O)n3C)CC1	i	0.86	i	i	i	-10	·	·	·
Cc1ccccc1/C=C/c1nc2ccccc2c(=O)n1CCc1ccccc1	i	-0.01	-11*	i	i	-7	24%*	i	33%*
CN(C(=O)c1cc2n(n1)C(C(F)(F)F)CC(c1ccco1)N2)c1ccc(OC(F)(F)F)cc1 (stereo not drawn)	i	-0.68	i	i	i	-6	·	·	·
Cc1ccc(NC2(c3nnnn3-c3c(C)cccc3C)CCCCC2)cc1	i	0.74	-8.9*	i	i	-6	48%*	i	44%*
COc1cc(N2CCC(O)CC2)ccc1Nc1nnc(Cl)c(Nc2ccccc2S(C)(=O)=O)n1	i	·	·	·	·	·	·	·	·
CC1CN(c2oc(COc3ccc(Cl)cc3Cl)nc2C#N)CC(C)O1 (stereo not drawn)	i	-0.91	i	i	i	-1	i	i	i
COc1ccc(Nc2ncnc3ccccc23)c(OC)c1	i	1.3	i	i	i	1	·	·	·
CCN1/C(=C/c2ccc3cc(C)cc(C)c3[n+]2CC)Sc2cc(C)ccc21	i	·	·	·	·	·	·	·	·
OCCN1CCN(C2Cc3cc(Cl)ccc3Sc3ccc(Cl)cc32)CC1 (stereo not drawn) (tested in a mixture with another compound)	i	-2	-8.6*	7*	i	-22	i	i	i
COC(=O)c1ccc(Oc2nc(C)cc(Oc3ccccc3)n2)cc1	i	0.54	i	i	i	-11	i	i	i
